Experimental data collected from several papers.
Target: Serine/threonine-protein kinase PAK 3 (PAK3, Homo sapiens, UniProt O75914)

Compound	read-out	action	method	concentration	quantity	value
O=C1Nc2ccc(Cl)cc2C1=Cc1cc(Cl)c(O)c(Cl)c1	cell-free assay	–	–	0.5 µM	remaining signal	94.3%
Cc1ccc(Nc2nccc(N(C)c3ccc4c(C)n(C)nc4c3)n2)cc1S(N)(=O)=O	enzyme activity	inhibitor	–	0.3 µM	inhibition	29%
Cc1ccc(C(=O)Nc2ccc(CN3CCN(C)CC3)c(C(F)(F)F)c2)cc1C#Cc1cnc2cccnn12	enzyme activity	inhibitor	–	23.5 nM	remaining activity	3.6%
N#CC1(c2ccccn2)CCN(Cc2cc(C(=O)N3CCCC3)c(=O)n3ccccc23)CC1	cell-free assay	–	competition with immobilised ligand	1 µM	remaining binding	100%
Nc1ncnc2occ(-c3ccc(NC(=O)Nc4cc(C(F)(F)F)ccc4F)cc3)c12	cell-free assay	inhibitor	–	20 µM	remaining signal	14%
COc1cc(-c2cn(C3CCc4ccccc4N(CC(F)(F)F)C3=O)nn2)ccc1-n1ccc(C)n1 (stereo not shown)	cell-free assay	–	competition with immobilised ligand	1 µM	remaining binding	100%
CC(C)(C)c1nc2c(s1)c1nc(N)ncc1c1ccc(NS(=O)(=O)c3c(F)cccc3F)c(F)c12	enzyme activity	inhibitor	radiometric	1 µM	remaining activity	87%
COc1cc2c(Nc3ccc(Br)cc3F)ncnc2cc1OCC1CCN(C)CC1	cell-free assay	–	–	0.5 µM	remaining signal	103%
COc1cc2ncnc(Nc3ccc(Oc4ccccc4)c(C)c3C)c2cc1OC	enzyme activity	inhibitor	–	1 µM	inhibition	10%
CC(C)CC(=O)N1CCc2nc(-c3ccc(Br)cc3)nc(N(C)Cc3ccccc3)c2C1	cell-free assay	–	competition with immobilised ligand	0.1 µM	remaining binding	100%
CC(C)(O)[C@H]1CC[C@H](Nc2ccc3ncc(-c4cccc(C(F)(F)F)c4)n3n2)CC1	enzyme activity	inhibitor	–	1 µM	remaining activity	94.2%
O=C1NC(=O)c2cc(Nc3ccc(F)cc3)c(Nc3ccc(F)cc3)cc21	cell-free assay	–	–	0.5 µM	remaining signal	99.4%
N[C@H]1CCN(c2nccc(-c3cnn4ncccc34)n2)C1	binding	–	–	1 µM	remaining binding	100%
CNC(=O)Nc1ccc2c(c1)CC[C@@]21OC(=O)N(CC(=O)N(Cc2ccc(F)cc2)[C@@H](C)C(F)(F)F)C1=O	cell-free assay	–	competition with immobilised ligand	1 µM	remaining binding	91%
O=C(Nc1cnn(-c2csc(C(=O)NC3COC3)c2)c1)Nc1c(F)cccc1Cl	enzyme activity	inhibitor	–	5 µM	remaining activity	64.2%
Cn1cc(Cl)c2c(Oc3c(F)cc(Nc4cc(Cl)nc(N)n4)cc3F)ccnc21	cell-free assay	–	competition with immobilised ligand	0.1 µM	remaining binding	100%
N#CCCc1ccc2c(c1)-c1[nH]c3ccc([N+](=O)[O-])cc3c1CC(=O)N2	cell-free assay	–	–	0.5 µM	remaining signal	97.1%
Cc1nc(C2CCN(C(=O)c3ccc(OC(F)(F)F)cc3N)CC2)c2ncc(N3CCN(C)CC3)cc2n1	cell-free assay	–	competition with immobilised ligand	1 µM	remaining binding	100%
Cc1ccc(C(=O)NCc2ccsc2)cc1C#Cc1cn(C(C)C)c2ncnc(N)c12	enzyme activity	inhibitor	–	1 µM	activity vs control	78%
